Legend:
WT HIV-1 = experiment: Anti-HIV-1 activity in MT-4 cells infected with HIV-1; assay type: cell-based; settings: for EC50: Human immunodeficiency virus 1, MT4; for SI: selectivity index, the ratio of CC50/EC50, WT HIV-1
[1] = Cytotoxicity in mock-infected MT-4 cell cultures; assay type: cell-based; settings: human, mock-infected MT-4 cells
[2] = system: HIV-1 mutant K103N + Y181C; experiment: Anti-HIV-1 efficacy against mutant K103N + Y181C in MT-4 cells; assay type: cell-based; settings: Human immunodeficiency virus 1, MT4, read-out: EC50 K103N + Y181C
Method in brief: (§1)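 MT-4 cells were infected with HIV-1 RT mutant strains. EC50 was the concentration giving 50% protection against viral cytopathicity, averaged from at least three independent experiments. Cytotoxicity in mock-infected cultures was read by MTT.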

HIV-1 mutant Y188L = experiment: Anti-HIV-1 efficacy against mutant Y188L in MT-4 cells; assay type: cell-based; settings: Human immunodeficiency virus 1, MT4, read-out: EC50 Y188L
Method in brief: as §1

HIV-1 mutant L100I = experiment: Anti-HIV-1 efficacy against mutant L100I in MT-4 cells; assay type: cell-based; settings: Human immunodeficiency virus 1, MT4, read-out: EC50 L100I
Method in brief: as §1

HIV-1 mutant Y181C = experiment: Anti-HIV-1 efficacy against mutant Y181C in MT-4 cells; assay type: cell-based; settings: Human immunodeficiency virus 1, MT4, read-out: EC50 Y181C
Method in brief: as §1

WT HIV-1 RT = WT HIV-1 RT (Human immunodeficiency virus type 1 group M subtype B, UniProt P03366); experiment: Inhibition of WT HIV-1 RT; assay type: biochemical
HIV-1 mutant E138K = experiment: Anti-HIV-1 efficacy against mutant E138K in MT-4 cells; assay type: cell-based; settings: Human immunodeficiency virus 1, MT4, read-out: EC50 E138K
Method in brief: as §1

HIV-1 mutant K103N = experiment: Anti-HIV-1 efficacy against mutant K103N in MT-4 cells; assay type: cell-based; settings: Human immunodeficiency virus 1, MT4, read-out: EC50 K103N
Method in brief: as §1

CYP2D6 = CYP2D6 (Homo sapiens, UniProt P10635); experiment: Cytochrome P450 inhibition assay, CYP2D6; assay type: in vitro ADME
Sequence of CYP2D6 (P10635 whole entry): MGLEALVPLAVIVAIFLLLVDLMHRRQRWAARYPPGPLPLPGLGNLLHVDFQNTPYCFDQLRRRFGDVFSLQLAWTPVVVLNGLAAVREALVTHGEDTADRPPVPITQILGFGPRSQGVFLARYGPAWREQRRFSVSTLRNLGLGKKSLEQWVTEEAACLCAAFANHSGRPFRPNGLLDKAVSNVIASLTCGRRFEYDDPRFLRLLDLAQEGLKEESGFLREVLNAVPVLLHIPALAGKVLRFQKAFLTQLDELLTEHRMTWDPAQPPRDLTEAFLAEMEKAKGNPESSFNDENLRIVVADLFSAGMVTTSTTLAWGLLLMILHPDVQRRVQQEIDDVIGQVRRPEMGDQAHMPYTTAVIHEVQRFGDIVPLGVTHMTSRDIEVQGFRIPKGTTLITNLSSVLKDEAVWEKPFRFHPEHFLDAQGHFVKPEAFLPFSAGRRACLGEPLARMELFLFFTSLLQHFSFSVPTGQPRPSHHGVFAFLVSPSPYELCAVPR

Structure (SMILES)	EC50 (WT HIV-1)	SI (WT HIV-1)	CC50 [1]	EC50 [2]	EC50 (HIV-1 mutant Y188L)	EC50 (HIV-1 mutant L100I)	EC50 (HIV-1 mutant Y181C)	IC50 (WT HIV-1 RT)	EC50 (HIV-1 mutant E138K)	EC50 (HIV-1 mutant K103N)	IC50 (CYP2D6)
Cn1c(Cn2ccc(C(F)(F)F)c(Oc3cncc(Cl)c3)c2=O)n[nH]c1=O [7a]	0.55 ± 0.23 µM	>563	> 311 µM	18.3 ± 11.4 µM	122 ± 62.1 µM	0.93 ± 0.51 µM	1.79 ± 0.58 µM	1.14 ± 0.043 µM	0.61 ± 0.04 µM	1.22 ± 0.56 µM	–
Cc1cc(Oc2c(C(F)(F)F)ccn(Cc3n[nH]c(=O)n3C)c2=O)c2cccc(F)c2n1 [7aa]	> 220 µM	<1	220 ± 44.4 µM	–	–	–	–	–	–	–	–
Cc1cc(Oc2c(C(F)(F)F)ccn(Cc3n[nH]c(=O)n3C)c2=O)c2cccc(C)c2n1 [7ac]	> 151 µM	<1	151 ± 27.9 µM	–	–	–	–	–	–	–	–
Cc1cc(Oc2c(C(F)(F)F)ccn(Cc3n[nH]c(=O)n3C)c2=O)c2cc(F)c(Cl)cc2n1 [7ae]	11.7 ± 9.1 µM	7.92	92.9 ± 44 µM	–	–	–	–	–	–	–	–
Cc1cc(Oc2c(C(F)(F)F)ccn(Cc3n[nH]c(=O)n3C)c2=O)c2c(Cl)c(F)ccc2n1 [7af]	33.3 ± 9.61 µM	2.45	81.5 ± 11.7 µM	–	–	–	–	–	–	–	–
Cn1c(Cn2ccc(C(F)(F)F)c(Oc3cnc4ccccc4c3)c2=O)n[nH]c1=O [7ag]	> 250 µM	>1	> 250 µM	–	–	–	–	–	–	–	–
Cn1c(Cn2ccc(C(F)(F)F)c(Oc3ccc4ncccc4c3)c2=O)n[nH]c1=O [7ah]	252 ± 5.75 µM	>1	> 299 µM	–	–	–	–	–	–	–	–
Cn1c(Cn2ccc(C(F)(F)F)c(Oc3ccc4cnccc4c3)c2=O)n[nH]c1=O [7ai]	11.2 ± 2.83 µM	>27	> 299 µM	–	–	–	–	–	–	–	–
Cn1c(Cn2ccc(C(F)(F)F)c(Oc3cc(Cl)c4ncccc4c3)c2=O)n[nH]c1=O [7ak]	> 192 µM	<1	192 ± 42.9 µM	–	–	–	–	–	–	–	–
Cn1c(Cn2ccc(C(F)(F)F)c(Oc3ccc4nc(Cl)ccc4c3)c2=O)n[nH]c1=O [7al]	46.7 ± 12.5 µM	3.68	172 ± 44.9 µM	–	–	–	–	–	–	–	–
Cn1c(Cn2ccc(C(F)(F)F)c(Oc3ccc4cccnc4c3Br)c2=O)n[nH]c1=O [7am]	> 164 µM	<1	164 ± 25.5 µM	–	–	–	–	–	–	–	–
Cn1c(Cn2ccc(C(F)(F)F)c(Oc3cccnc3Cl)c2=O)n[nH]c1=O [7b]	4.27 ± 0.75 µM	67.97	290 ± 24.1 µM	–	–	–	–	–	–	–	–
Cn1c(Cn2ccc(C(F)(F)F)c(Oc3ccc(Cl)nc3)c2=O)n[nH]c1=O [7c]	35.6 ± 10.3 µM	>9	> 311 µM	–	–	–	–	–	–	–	–
Cn1c(Cn2ccc(C(F)(F)F)c(Oc3cnc(Cl)c(Cl)c3)c2=O)n[nH]c1=O [7d]	2.02 ± 0.88 µM	122.98	248 ± 28.2 µM	–	–	–	–	–	–	–	–
Cn1c(Cn2ccc(C(F)(F)F)c(Oc3cncc(Br)c3)c2=O)n[nH]c1=O [7e]	0.49 ± 0.12 µM	>573	> 280 µM	12.3 ± 8.12 µM	39 ± 5.33 µM	0.68 ± 0.22 µM	0.85 ± 0.15 µM	0.74 ± 0.03 µM	0.62 ± 0.22 µM	0.95 ± 0.27 µM	–
Cn1c(Cn2ccc(C(F)(F)F)c(Oc3cccnc3Br)c2=O)n[nH]c1=O [7f]	4.44 ± 0.94 µM	61.07	270.9 ± 1.77 µM	–	–	–	–	–	–	–	–
Cn1c(Cn2ccc(C(F)(F)F)c(Oc3ccc(Br)nc3)c2=O)n[nH]c1=O [7g]	197 ± 58.9 µM	>1	> 280 µM	–	–	–	–	–	–	–	–
Cc1cncc(Oc2c(C(F)(F)F)ccn(Cc3n[nH]c(=O)n3C)c2=O)c1 [7h]	0.53 ± 0.16 µM	>616	> 328 µM	16.1 ± 7.33 µM	196 ± 12.1 µM	0.55 ± 0.33 µM	1.78 ± 0.1 µM	1.03 ± 0.14 µM	0.77 ± 0.04 µM	1.2 ± 0.18 µM	–
Cc1ncccc1Oc1c(C(F)(F)F)ccn(Cc2n[nH]c(=O)n2C)c1=O [7i]	6.76 ± 1.07 µM	>49	> 328 µM	–	–	–	–	–	–	–	–

Structure (SMILES)	EC50 (WT HIV-1)	SI (WT HIV-1)	CC50 [1]	EC50 [2]	EC50 (HIV-1 mutant Y188L)	EC50 (HIV-1 mutant L100I)	EC50 (HIV-1 mutant Y181C)	IC50 (WT HIV-1 RT)	EC50 (HIV-1 mutant E138K)	EC50 (HIV-1 mutant K103N)	IC50 (CYP2D6)
Cc1ccc(Oc2c(C(F)(F)F)ccn(Cc3n[nH]c(=O)n3C)c2=O)cn1 [7j]	21.1 ± 5 µM	–	> 328 µM	–	–	–	–	–	–	–	–
Cc1ccncc1Oc1c(C(F)(F)F)ccn(Cc2n[nH]c(=O)n2C)c1=O [7k]	1.53 ± 0.25 µM	>214	> 328 µM	–	–	–	–	–	–	–	–
Cc1ccc(Oc2c(C(F)(F)F)ccn(Cc3n[nH]c(=O)n3C)c2=O)c(Br)n1 [7l]	> 250 µM	<1	253 ± 16.8 µM	–	–	–	–	–	–	–	–
Cc1ccc(Oc2c(C(F)(F)F)ccn(Cc3n[nH]c(=O)n3C)c2=O)c(C)n1 [7m]	> 250 µM	<1	> 250 µM	–	–	–	–	–	–	–	–
CCc1nc(C)ccc1Oc1c(C(F)(F)F)ccn(Cc2n[nH]c(=O)n2C)c1=O [7n]	> 250 µM	–	299 ± 3.74 µM	–	–	–	–	–	–	–	–
Cc1cc(Oc2c(C(F)(F)F)ccn(Cc3n[nH]c(=O)n3C)c2=O)cnc1Br [7o]	1.27 ± 0.36 µM	>214	> 272 µM	–	–	–	–	–	–	–	–
Cc1cc(Oc2c(C(F)(F)F)ccn(Cc3n[nH]c(=O)n3C)c2=O)cnc1F [7p]	1.46 ± 0.54 µM	–	> 250 µM	–	–	–	–	–	–	–	–
COc1cncc(Oc2c(C(F)(F)F)ccn(Cc3n[nH]c(=O)n3C)c2=O)c1 [7q]	7.33 ± 5.03 µM	>43	> 250 µM	–	–	–	–	–	–	–	–
Cn1c(Cn2ccc(C(F)(F)F)c(Oc3ccc(C(F)(F)F)nc3)c2=O)n[nH]c1=O [7r]	> 250 µM	>1	> 250 µM	–	–	–	–	–	–	–	–
Cn1c(Cn2ccc(C(F)(F)F)c(Oc3cccnc3)c2=O)n[nH]c1=O [7s]	1.22 ± 0.24 µM	>278	> 367 µM	–	–	–	–	–	–	–	–
Cc1ncc(Oc2c(C(F)(F)F)ccn(Cc3n[nH]c(=O)n3C)c2=O)cn1 [7t]	> 250 µM	>1	> 250 µM	–	–	–	–	–	–	–	–
Cn1c(Cn2ccc(C(F)(F)F)c(Oc3cncc4ccccc34)c2=O)n[nH]c1=O [7u]	0.89 ± 0.23 µM	309.52	277 ± 10.1 µM	34 ± 13 µM	> 250 µM	0.5 ± 0.22 µM	1.56 ± 0.49 µM	4.38 ± 0.35 µM	0.9 ± 0.29 µM	3.01 ± 1.42 µM	–
Cn1c(Cn2ccc(C(F)(F)F)c(Oc3cccc4ncccc34)c2=O)n[nH]c1=O [7v]	4.48 ± 1.24 µM	62.10	278 ± 18.6 µM	–	–	–	–	–	–	–	–
Cn1c(Cn2ccc(C(F)(F)F)c(Oc3cccc4ccncc34)c2=O)n[nH]c1=O [7x]	1.23 ± 0.28 µM	>244	> 299 µM	–	–	–	–	–	–	–	–
Cn1c(Cn2ccc(C(F)(F)F)c(Oc3cccc4nccnc34)c2=O)n[nH]c1=O [7y]	8.07 ± 1.41 µM	27.30	220 ± 35.5 µM	–	–	–	–	–	–	–	–
Cc1cc(Oc2c(C(F)(F)F)ccn(Cc3n[nH]c(=O)n3C)c2=O)c2ccccc2n1 [7z]	> 233 µM	<1	233 ± 32.1 µM	–	–	–	–	–	–	–	–
Cn1c(Cn2ccc(C(F)(F)F)c(Oc3cc(Cl)cc(C#N)c3)c2=O)n[nH]c1=O [DOR, doravirine, reference compound]	0.013 ± 0.004 µM	–	293.24 ± 0.17 µM	0.142 ± 0.057 µM	0.5 ± 0.15 µM	0.0066 ± 0.0017 µM	0.025 ± 0.0023 µM	0.044 ± 0.005 µM	0.0075 ± 0.0026 µM	0.042 ± 0.0013 µM	–
COc1ccc2c(c1)[C@]13CCCC[C@@H]1[C@H](C2)N(C)CC3 [Dextromethorphan, reference compound]	–	–	–	–	–	–	–	–	–	–	0.0482 µM
Cc1cc(C#N)cc(C)c1Oc1nc(Nc2ccc(C#N)cc2)nc(N)c1Br [ETR, etravirine, reference compound]	0.0029 ± 0.002 µM	>1600	> 4.6 µM	0.031 ± 0.009 µM	0.018 ± 0.008 µM	0.006 ± 0.004 µM	0.019 ± 0.009 µM	–	0.006 ± 0.001 µM	0.002 µM	–
